Data: PMC5217177 (Journal of natural products, 2016)
“Also recorded” adds a separate entry of the source.

How the values were obtained:
[1] = tested on: Bacillus subtilis ATCC 6633; experiment: MIC determination, broth dilution in 96-well plates; assay type: cell-based; conditions: LB medium, 28–37 °C, 16–48 h, OD600 read-out, max conc ~10 μg/mL
Outline: (§1)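 Starter cultures were grown 16 h at 37 °C and 250 rpm, then diluted in medium to OD600 ~0.1. Test compound was serially diluted in DMSO, with DMSO alone as the negative control. Positive controls were kanamycin for the bacteria and amphotericin B for the yeast. Plates were shaken at 160 rpm during incubation. OD600 was normalized to vehicle wells, and the lowest inhibitory concentration was taken as the MIC.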

[2] = tested on: Salmonella enterica ATCC 10708; experiment: as above; assay type: cell-based; conditions: nutrient broth, 28–37 °C, 16–48 h, OD600 read-out, max conc ~10 μg/mL
Outline: as §1

[3] = tested on: Escherichia coli ATCC 12435; experiment: as above; assay type: cell-based; conditions: LB medium, 28–37 °C, 16–48 h, OD600 read-out, max conc ~10 μg/mL
Outline: as §1

[4] = tested on: Saccharomyces cerevisiae ATCC 204508; experiment: as above; assay type: cell-based; conditions: YAPD medium, 28–37 °C, 16–48 h, OD600 read-out, max conc ~10 μg/mL
Outline: as §1

[5] = tested on: S. aureus and B. subtilis; conditions: cited from earlier work
[6] = Stability under acidic conditions; assay type: physicochemical; conditions: observed during HPLC purification with TFA; UV/Vis monitoring
Gram-positive strains = experiment: Antibacterial activity, comparisons across the tested strains; assay type: cell-based; conditions: from MIC of Table 3
[7] = tested on: two human cancer cell lines; experiment: Cytotoxicity, comparison across PC3 and A549; assay type: cell-based; conditions: PC3 and A549, 48 h

Row | Substance | MIC, B. subtilis [1] [µg/mL] | MIC, S. enterica [2] [µg/mL] | MIC, E. coli [3] [µg/mL] | MIC, S. cerevisae [4] [µg/mL] | antibacterial activity based on zones of inhibition [5] | stability under acidic conditions [6] | fold more potent than actinomycin Y3 (antibacterial) (Gram-positive strains) [fold] | fold change in EC50 compared to actinomycin D (less potent) [7]
1 | actinomycin Y3 | >9.33 | >9.33 | >9.33 | >9.33 | – | – | – | –
2 | actinomycin Y4 | >9.32 | >9.32 | >9.32 | >9.32 | – | – | – | –
3 | actinomycin Y5 | – | – | – | – | modest antibacterial activity | – | – | –
4 | actinomycin Y6 [Compound 1] | 0.59 | >9.46 | >9.46 | 9.46 | – | not stable under acidic conditions; also recorded: unstable under acidic condition | ≥ 9 | 278–355 fold
